Reference: ChEMBL document CHEMBL3046221, “Asymmetric chloronicotinyl insecticide, 1-[1-(6-chloro-3-pyridyl)ethyl]-2-nitroiminoimidazolidine: preparation, resolution and biological activities toward insects and their nerve preparations” (Biosci Biotechnol Biochem, 2003)

Tests used:
[1] = test system: Musca domestica; test: Insecticidal activity against female Musca domestica (house fly) administered through injection into dorsal side of thorax pre-treated with 0.2% w/v NIA and 0.2% w/v PB before compound injection measured 1 hr post dose; assay type: functional
In short: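 Female houseflies anesthetized with CO2 were given 1 µl methanol with NIA 0.2% and PB 0.2% (w/v) topically on the abdomen. After 1 h at 25°C, 0.22 µl of compound in 50% aqueous ethanol at various concentrations was injected. Dead or paralyzed flies were counted 1 h later at 25°C, and ED50 (mol/insect) was derived by probit analysis.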

[2] = test system: Musca domestica; test: Insecticidal activity against female Musca domestica (house fly) administered through injection into dorsal side of thorax measured 1 hr post dose; assay type: functional
[3] = test system: Periplaneta americana; test: Neuroblocking potency against Periplaneta americana (American cockroach) abdominal central nerve cord assessed as compound concentration at which the frequency first reduced below 10 counts/30 secs […] by electrophysiologt method; assay type: functional
[4] = target: T1, Nicotinic acetylcholine receptor alpha 5 subunit (Musca domestica, UniProt A9XFY4); test: Displacement of [3HIMI from nicotinic acetylcholine receptor in Musca domestica (house fly) head membranes incubated for 60 min by liquid scintillation counting method; parameters: species or system Membrane
T1 sequence (A9XFY4 whole entry): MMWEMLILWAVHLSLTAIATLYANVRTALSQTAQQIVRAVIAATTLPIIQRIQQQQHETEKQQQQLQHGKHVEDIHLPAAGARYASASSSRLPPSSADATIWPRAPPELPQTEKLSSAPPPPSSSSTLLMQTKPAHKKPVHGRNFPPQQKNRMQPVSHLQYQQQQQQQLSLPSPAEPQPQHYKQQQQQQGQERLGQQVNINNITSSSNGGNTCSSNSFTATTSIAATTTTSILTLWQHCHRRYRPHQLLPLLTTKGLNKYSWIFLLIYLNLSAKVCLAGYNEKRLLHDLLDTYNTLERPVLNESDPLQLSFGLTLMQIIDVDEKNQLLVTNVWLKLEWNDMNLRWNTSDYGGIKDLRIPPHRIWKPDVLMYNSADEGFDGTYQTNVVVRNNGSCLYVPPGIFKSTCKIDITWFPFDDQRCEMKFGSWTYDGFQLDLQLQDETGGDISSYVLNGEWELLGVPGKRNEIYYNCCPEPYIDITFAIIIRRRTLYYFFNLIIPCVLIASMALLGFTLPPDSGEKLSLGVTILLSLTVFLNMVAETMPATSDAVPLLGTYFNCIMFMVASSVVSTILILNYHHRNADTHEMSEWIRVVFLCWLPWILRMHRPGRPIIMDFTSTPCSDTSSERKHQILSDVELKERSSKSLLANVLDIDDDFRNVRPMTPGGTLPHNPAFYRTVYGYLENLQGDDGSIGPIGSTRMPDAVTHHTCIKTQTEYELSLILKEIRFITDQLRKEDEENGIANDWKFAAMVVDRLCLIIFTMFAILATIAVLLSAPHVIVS
In short: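 Housefly heads homogenized in pH 7.4 phosphate/sucrose/EDTA buffer; 700 g and 125,000 g spins; pellet resuspended in pH 7.4 phosphate, 50 mM NaCl, 0.1% Triton X-100. Membranes (3 mg/ml protein) preincubated with compound in DMSO 3-5 min at 24°C, then [3H]imidacloprid 10 nM final, 60 min at 24°C. GF/B filtration; IC50 for inhibition of specific binding.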

Row | Structure (SMILES) | ED50 [1] | ED50 [2] | Activity [3] | IC50 [4]
1 | CC(c1ccc(Cl)nc1)N1CCN/C1=N\[N+](=O)[O-] (racemic) [(R,S)-METHYL-IMIDACLOPRID] | 1.7 fmol | 26 fmol | 15 µM | 0.21 µM
2 | C[C@H](c1ccc(Cl)nc1)N1CCN/C1=N\[N+](=O)[O-] [(R)-METHYL-IMIDACLOPRID] | 2.3 fmol | 55 fmol | 73 µM | 0.95 µM
3 | Clc1ccc([C@H]2C[C@@H]3CC[C@H]2N3)cn1 [(-)-EPIBATIDINE] |  |  |  | 1.34 µM
4 | CN1CCC[C@@H]1c1cccnc1 [R-NICOTINE] |  |  |  | 422 µM
5 | C[C@@H](c1ccc(Cl)nc1)N1CCN/C1=N\[N+](=O)[O-] [(S)-METHYL-IMIDACLOPRID] | 1.1 fmol | 45 fmol | 5.9 µM | 0.19 µM
6 | CN1CCC[C@H]1c1cccnc1 [NICOTINE] |  |  |  | 11.9 µM
7 | Clc1ccc([C@@H]2C[C@H]3CC[C@@H]2N3)cn1 [(+)-EPIBATIDINE] |  |  |  | 2.79 µM
8 | O=[N+]([O-])/N=C1\NCCN1Cc1ccc(Cl)nc1 [IMIDACLOPRID] | 0.26 fmol | 2.2 fmol | 2.3 µM | 
